Experimental data taken from ChEMBL document CHEMBL1143779, “Antiviral 2,5-disubstituted imidazo[4,5-c]pyridines: from anti-pestivirus to anti-hepatitis C virus activity” (Bioorg Med Chem Lett, 2007).
Activity calls are given as the source filed them. The rule behind the calls is not given here.

Columns and labels:
[1] = Cytotoxicity against Huh 5-2 cells; assay type: cell-based; details: human
Method in brief: (§1)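 MDBK or Huh 5-2 cells seeded at 5 · 10³ cells/well in MEM-FCS; serial compound dilutions added 24 h later. Read-out OD490 nm, expressed as OD treated/OD untreated control.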

[2] = Cytotoxicity against MDBK cells; assay type: cell-based, Bos taurus; details: cattle; method in brief: as §1
[3] = Selectivity index, ratio of CC50 for Huh 5-2 cells to EC50 for HCV; assay type: functional
Hepatitis C virus = assay: Antiviral activity against HCV in Huh 5-2 cells assessed as […]; assay type: functional, organism-based, Hepacivirus hominis
Method in brief: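 Huh 5-2 cells were seeded at 5×10³/well in complete DMEM with G418. After 24 h at 37 °C (5% CO₂), the medium was replaced with threefold serial compound dilutions in DMEM without G418 and incubated for 4 days. Values are means of 4–6 independent experiments.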

[4] = (§2) Selectivity index, ratio of CC50 for MDBK cells to EC50 for BVDV; assay type: functional
[5] = system: Bovine viral diarrhea virus 1; assay: Antiviral activity against BVDV in MDBK cells assessed as reduction of virus-induced cytopathic effect; assay type: functional, organism-based; details: Bovine viral diarrhea virus isolates and strains
MDBK = assay: as §2; assay type: functional

Row | Compound | CC50 [1] [µM] | CC50 [2] [µM] | Ratio CC50/EC50 [3] | EC50 (Hepatitis C virus) [µM] | Ratio CC50/EC50 [4] | EC50 [5] [µM] | Activity [3] | Activity (MDBK)
1 | Cc1ccc(-c2nc3ccn(Cc4ccc(Br)cc4)cc-3n2)cc1 | 13 | 21 | 2 | 8.2 | 53 | 0.4 |  | 
2 | Fc1ccccc1-c1nc2ccn(Cc3ccc(I)cc3)cc-2n1 | 58 | > 33 | 74 | 0.79 | >478 | 0.07 |  | 
3 | Clc1ccc(-c2nc3ccn(Cc4ccc(Br)cc4)cc-3n2)cc1 | 17 | > 33 |  | 13 | >47 | 0.7 | inactive | 
4 | COc1cccc(-c2nc3ccn(Cc4ccc(Br)cc4)cc-3n2)c1 | 28 | > 33 | 2 | 18 | >660 | 0.05 |  | 
5 | Brc1ccc(Cn2ccc3nc(-c4cccs4)nc-3c2)cc1 | 35 | > 33 |  | > 35 | >825 | 0.04 | inactive | 
6 | Brc1ccc(Cn2ccc3nc(-c4ccc5ccccc5c4)nc-3c2)cc1 | 9.7 | 7 | 2 | 5.7 | 259 | 0.03 |  | 
7 | Cc1ccccc1-c1nc2ccn(Cc3ccc(Br)cc3)cc-2n1 | 21 | > 33 |  | 24 | >541 | 0.061 | inactive | 
8 | Brc1ccc(Cn2ccc3nc(-c4cc(Br)cc(Br)c4)nc-3c2)cc1 | > 96 | > 33 |  | > 96 |  | > 33 | inactive | inactive
9 | Brc1ccc(Cn2ccc3nc(-c4ccccn4)nc-3c2)cc1 | 5.2 | 10 | 15 | 0.35 | 96 | 0.1 |  | 
10 | Brc1ccc(Cn2ccc3nc(-c4cccc5ccccc45)nc-3c2)cc1 | 12 | 23 |  | 9.7 | 77 | 0.3 | inactive | 
11 | Brc1ccc(Cn2ccc3nc(CCCCc4ccccc4)nc-3c2)cc1 | 2.2 | 5 |  | > 2.2 |  | > 5 | inactive | inactive
12 | CCc1nc2ccn(Cc3ccc(Br)cc3)cc-2n1 | 92 | > 33 |  | > 92 | >87 | 0.38 | inactive | 
13 | Fc1cccc(-c2nc3ccn(Cc4ccc(Br)cc4)cc-3n2)c1 | 44 | > 33 |  | > 44 | >825 | 0.04 | inactive | 
14 | CN(C)c1cccc(-c2nc3ccn(Cc4ccc(Br)cc4)cc-3n2)c1 | 79 | 24 |  | > 79 | 171 | 0.14 | inactive | 
15 | Brc1ccc(Cn2ccc3nc(CCCc4ccccc4)nc-3c2)cc1 | 12 | 22 | 2 | 7.4 | 8 | 3 |  | 
16 | Brc1ccc(Cn2ccc3nc(-c4ccc(Br)s4)nc-3c2)cc1 | 18 | > 33 |  | > 18 | >55 | 0.6 | inactive | 
17 | Brc1ccc(Cn2ccc3nc(-c4cccc(Br)c4)nc-3c2)cc1 | > 113 | > 33 |  | > 113 | >300 | 0.11 | inactive | 

Row | Compound | CC50 [1] [µM] | CC50 [2] [µM] | Ratio CC50/EC50 [3] | EC50 (Hepatitis C virus) [µM] | Ratio CC50/EC50 [4] | EC50 [5] [µM] | Activity [3] | Activity (MDBK)
18 | Brc1ccc(Cn2ccc3nc(CSc4ccccc4)nc-3c2)cc1 | 9.7 | 25 | 2 | 4.9 |  | > 25 |  | inactive
19 | Brc1ccc(Cn2ccc3nc(-c4cccnc4)nc-3c2)cc1 | 126 | > 33 |  | 109 | >206 | 0.16 | inactive | 
20 | Cc1cccc(-c2nc3ccn(Cc4ccc(Br)cc4)cc-3n2)c1 | 11 | 23 |  | > 11 | 372 | 0.06 | inactive | 
21 | Brc1ccc(Cn2ccc3nc(-c4ccncc4)nc-3c2)cc1 | 38 | > 33 | 3 | 14 | >70 | 0.47 |  | 
22 | Fc1ccc(-c2nc3ccn(Cc4ccc(Br)cc4)cc-3n2)cc1 | 37 | > 33 |  | 31 | >194 | 0.17 | inactive | 
23 | Brc1ccc(Cn2ccc3nc(-c4ccccc4Br)nc-3c2)cc1 | 36 | > 33 | 2 | 21 | >66 | 0.5 |  | 
24 | Brc1ccc(Cn2ccc3nc(-c4ccccc4)nc-3c2)cc1 | 38 |  |  | > 38 |  |  | inactive | 
25 | Clc1cccc(-c2nc3ccn(Cc4ccc(Br)cc4)cc-3n2)c1 | > 125 | > 33 | >2 | 83 | >220 | 0.15 |  | 
26 | Brc1ccc(Cn2ccc3nc(COc4ccccc4)nc-3c2)cc1 | 35 | > 33 | 1.5 | 25 |  | > 8 |  | 
27 | Clc1ccccc1-c1nc2ccn(Cc3ccc(Br)cc3)cc-2n1 | 43 | > 33 | 2 | 25 | >100 | 0.33 |  | 
28 | Fc1ccccc1-c1nc2ccn(Cc3ccc(Cl)cc3)cc-2n1 | 68 | > 33 | 1.5 | 44 | >300 | 0.11 |  | 
29 | Brc1ccc(Cn2ccc3nc(/C=C/c4ccccc4)nc-3c2)cc1 | 2.5 | 14 | >2 | 1.7 | 88 | 0.16 |  | 
30 | Brc1ccc(Cn2ccc3nc(-c4cccc(I)c4)nc-3c2)cc1 | 12 | > 33 | 2 | 5.7 | >83 | 0.07 |  | 
31 | Brc1ccc(Cn2ccc3nc(Cc4ccccc4)nc-3c2)cc1 | > 132 | > 33 | >2 | 79 |  | > 33 |  | inactive
32 | Brc1ccc(Cn2ccc3nc(CCc4ccccc4)nc-3c2)cc1 | 7.6 | 16 | 3 | 2.5 |  | > 16 |  | inactive
33 | FC(F)(F)c1cccc(-c2nc3ccn(Cc4ccc(Br)cc4)cc-3n2)c1 | > 116 | > 33 | >5 | 23 | >72 | 0.5 |  | 
